According to ChEMBL document CHEMBL1130118, “A novel radioiodination reagent for protein radiopharmaceuticals with L-lysine as a plasma-stable metabolizable linkage to liberate m-iodohippuric acid after lysosomal proteolysis” (J Med Chem, 1997):

Tests used:
Assay type in all cases: ADME, organism-based
Mus musculus [1] = assay: The biodistribution time for compound radioactivity after concomitant administration of [131 I ]L-HML-NGA and compound in mice. It is expressed as percent injected dose per gram of blood tissue after 3 hours; settings: in vivo
Summary of the method: (§1)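 Six-week-old male ddY mice received an intravenous injection of a 1:1 mix of the 131I- and 125I-labelled galactosyl-neoglycoalbumin conjugates, each diluted to 90 µg/mL protein in 0.1 M PBS pH 6.0, at 9 µg radioiodinated NGA per mouse. Groups of five were killed at 5, 15 and 30 min, 1 and 3 h. Organs were excised, weighed and well-counted, giving %ID/organ (blood %ID/g) as mean (SD).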

Mus musculus [2] = assay: The biodistribution time for compound radioactivity after concomitant administration of [131 I ]L-HML-NGA and compound in mice. It is expressed as percent injected dose per neck after 30 minutes; settings: in vivo, 0.5 h; summary of the method: as §1
Mus musculus [3] = assay: The biodistribution time for compound radioactivity after concomitant administration of [131 I ]L-HML-NGA and compound in mice. It is expressed as percent injected dose per intestine after 1 hour; settings: in vivo; summary of the method: as §1
Mus musculus [4] = assay: The biodistribution time for compound radioactivity after concomitant administration of [131 I ]L-HML-NGA and compound in mice. It is expressed as percent injected dose per stomach after 5 minutes; settings: in vivo; summary of the method: as §1
Mus musculus [5] = assay: The biodistribution time for compound radioactivity after concomitant administration of [131 I ]L-HML-NGA and [compound in mice. It is expressed as percent injected dose per stomach after 1 hour; settings: in vivo; summary of the method: as §1
Mus musculus [6] = assay: The biodistribution time for compound radioactivity after concomitant administration of [131 I ]L-HML-NGA and compound in mice. It is expressed as percent injected dose per intestine after 3 hours; settings: in vivo; summary of the method: as §1
Mus musculus [7] = assay: The biodistribution time for compound radioactivity after concomitant administration of [131 I ]L-HML-NGA and compound in mice. It is expressed as percent injected dose per liver after 1 hour; settings: in vivo; summary of the method: as §1
Mus musculus [8] = assay: The biodistribution time for compound radioactivity after concomitant administration of [131 I ]L-HML-NGA and compound in mice. It is expressed as percent injected dose per gram of blood tissue after 30 minutes; settings: in vivo, 0.5 h; summary of the method: as §1
Mus musculus [9] = assay: The biodistribution time for compound radioactivity after concomitant administration of [131 I ]L-HML-NGA and compound in mice. It is expressed as percent injected dose per gram of blood tissue after 1 hour; settings: in vivo; summary of the method: as §1
Mus musculus [10] = assay: The biodistribution time for compound radioactivity after concomitant administration of [[131 I ]L-HML-NGA and compound in mice. It is expressed as percent injected dose per kidney after 3 hours; settings: in vivo; summary of the method: as §1
Mus musculus [11] = assay: The biodistribution time for compound radioactivity after concomitant administration of [131 I ]L-HML-NGA and compound in mice. It is expressed as percent injected dose per neck after 1 hour; settings: in vivo; summary of the method: as §1
[12] = Cumulative radioactivity exerted by compound in the feces at 24 hour postinjection of [131 I ]L-HML-NGA and compound.; settings: in vivo
Summary of the method: (§2)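 Mice received one i.v. co-injection of the dual-isotope NGA mixture, 9 µg of each radioiodinated protein, and were housed in metabolic cages for 24 h. Cumulative urine and feces were collected and counted. Values are % injected dose, mean (SD) of five animals, with a Student's paired t-test between the two co-administered conjugates.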

Mus musculus [13] = assay: The biodistribution time for compound radioactivity after concomitant administration of [131 I ]L-HML-NGA and compound in mice. It is expressed as percent injected dose per neck after 5 minutes; settings: in vivo; summary of the method: as §1
Mus musculus [14] = assay: The biodistribution time for compound radioactivity after concomitant administration of [131 I ]L-HML-NGA and compound in mice. It is expressed as percent injected dose per stomach after 3 hours; settings: in vivo; summary of the method: as §1
Mus musculus [15] = assay: The biodistribution time for compound radioactivity after concomitant administration of [131 I ]L-HML-NGA and compound in mice. It is expressed as percent injected dose per intestine after 30 minutes; settings: in vivo, 0.5 h; summary of the method: as §1
Mus musculus [16] = assay: The biodistribution time for compound radioactivity after concomitant administration of [[131 I ]L-HML-NGA and compound in mice. It is expressed as percent injected dose per kidney after 5 minutes; settings: in vivo; summary of the method: as §1
Mus musculus [17] = assay: The biodistribution time for compound radioactivity after concomitant administration of [131 I ]L-HML-NGA and compound in mice. It is expressed as percent injected dose per liver after 30 minutes; settings: in vivo, 0.5 h; summary of the method: as §1
Mus musculus [18] = assay: The biodistribution time for compound radioactivity after concomitant administration of [[131 I ]L-HML-NGA and compound in mice. It is expressed as percent injected dose per kidney after 30 minutes; settings: in vivo, 0.5 h; summary of the method: as §1
Mus musculus [19] = assay: The biodistribution time for compound radioactivity after concomitant administration of [131 I ]L-HML-NGA and compound in mice. It is expressed as percent injected dose per gram of blood tissue after 5 minutes; settings: in vivo; summary of the method: as §1
Mus musculus [20] = assay: The biodistribution time for compound radioactivity after concomitant administration of [131 I ]L-HML-NGA and compound in mice. It is expressed as percent injected dose per intestine after 5 minutes; settings: in vivo; summary of the method: as §1
Mus musculus [21] = assay: The biodistribution time for compound radioactivity after concomitant administration of [131 I ]L-HML-NGA and compound in mice. It is expressed as percent injected dose per gram of blood tissue after 15 minutes; settings: in vivo, 0.25 h; summary of the method: as §1
Mus musculus [22] = assay: The biodistribution time for compound radioactivity after concomitant administration of [131 I ]L-HML-NGA and compound in mice. It is expressed as percent injected dose per intestine after 15 minutes; settings: in vivo, 0.25 h; summary of the method: as §1
Mus musculus [23] = assay: The biodistribution time for compound radioactivity after concomitant administration of [131 I ]L-HML-NGA and compound in mice. It is expressed as percent injected dose per liver after 15 minutes; settings: in vivo, 0.25 h; summary of the method: as §1
Mus musculus [24] = assay: The biodistribution time for compound radioactivity after concomitant administration of [131 I ]L-HML-NGA and compound in mice. It is expressed as percent injected dose per liver after 3 hours; settings: in vivo; summary of the method: as §1
Mus musculus [25] = assay: The biodistribution time for compound radioactivity after concomitant administration of [131 I ]L-HML-NGA and compound in mice. It is expressed as percent injected dose per liver after 5 minutes; settings: in vivo; summary of the method: as §1
Mus musculus [26] = assay: The biodistribution time for compound radioactivity after concomitant administration of [[131 I ]L-HML-NGA and compound in mice. It is expressed as percent injected dose per kidney after 15 minutes; settings: in vivo, 0.25 h; summary of the method: as §1
Mus musculus [27] = assay: The biodistribution time for compound radioactivity after concomitant administration of [131 I ]L-HML-NGA and compound in mice. It is expressed as percent injected dose per stomach after 30 minutes; settings: in vivo, 0.5 h; summary of the method: as §1
[28] = Cumulative radioactivity exerted by compound in the urine at 24 hour postinjection of [131 I ]L-HML-NGA and compound; settings: in vivo; summary of the method: as §2
Mus musculus [29] = assay: The biodistribution time for compound radioactivity after concomitant administration of [131 I ]L-HML-NGA and compound in mice. It is expressed as percent injected dose per neck after 15 minutes; settings: in vivo, 0.25 h; summary of the method: as §1
Mus musculus [30] = assay: The biodistribution time for compound radioactivity after concomitant administration of [[131 I ]L-HML-NGA and compound in mice. It is expressed as percent injected dose per kidney after 1 hour; settings: in vivo; summary of the method: as §1
Mus musculus [31] = assay: The biodistribution time for compound radioactivity after concomitant administration of [131 I ]L-HML-NGA and compound in mice. It is expressed as percent injected dose per stomach after 15 minutes; settings: in vivo, 0.25 h; summary of the method: as §1
Mus musculus [32] = assay: The biodistribution time for compound radioactivity after concomitant administration of [131 I ]L-HML-NGA and compound in mice. It is expressed as percent injected dose per neck after 3 hours; settings: in vivo; summary of the method: as §1
Homo sapiens [33] = organism: Homo sapiens; assay: The percent protein-bound radioactivity in NGAfractions following incubation of radioiodinated compound in human serum after 24 hours
Summary of the method: (§3)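 Conjugates were diluted to 0.5 mg/mL in 0.1 M PBS pH 6.0, and 20 µL was added to 230 µL of freshly prepared human serum. Samples were incubated at 37 °C and taken at 1, 3, 6 or 24 h. Protein-bound fraction (Rf 0) was separated from small metabolites (Rf 0.6-0.9) by paper chromatography in methanol-water 4:1. Protein-bound radioactivity was divided by the initial radiochemical purity. Values are mean (SD).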

Mus musculus [34] = assay: The biodistribution time for compound radioactivity after concomitant administration of [131 I ]L-HML-NGA and compound in mice. It is expressed as percent injected dose per neck. Values are mean(SD) of five animals for each experiment after 3 hours; settings: in vivo; summary of the method: as §1
Homo sapiens [35] = organism: Homo sapiens; assay: The percent protein-bound radioactivity in NGAfractions following incubation of radioiodinated compound in human serum after 3 hours; summary of the method: as §3
Homo sapiens [36] = organism: Homo sapiens; assay: The percent protein-bound radioactivity in NGAfractions following incubation of radioiodinated compound in human serum after 6 hours; settings: in vitro; summary of the method: as §3
Homo sapiens [37] = organism: Homo sapiens; assay: The percent protein-bound radioactivity in NGAfractions following incubation of radioiodinated compound in human serum after 1 hour; summary of the method: as §3

Structure (SMILES) | Radioactivity (Mus musculus [1]) [%] | Radioactivity (Mus musculus [2]) [%] | Radioactivity (Mus musculus [3]) [%] | Radioactivity (Mus musculus [4]) [%] | Radioactivity (Mus musculus [5]) [%] | Radioactivity (Mus musculus [6]) [%] | Radioactivity (Mus musculus [7]) [%] | Radioactivity (Mus musculus [8]) [%] | Radioactivity (Mus musculus [9]) [%] | Radioactivity (Mus musculus [10]) [%] | Radioactivity (Mus musculus [11]) [%] | Radioactivity [12] [%] | Radioactivity (Mus musculus [13]) [%] | Radioactivity (Mus musculus [14]) [%] | Radioactivity (Mus musculus [15]) [%] | Radioactivity (Mus musculus [16]) [%] | Radioactivity (Mus musculus [17]) [%] | Radioactivity (Mus musculus [18]) [%] | Radioactivity (Mus musculus [19]) [%] | Radioactivity (Mus musculus [20]) [%] | other results
N[C@@H](CS)C(=O)SC1CC(=O)N(CCCC[C@@H](NC(=O)CNC(=O)c2cccc([125I])c2)C(=O)O)C1=O (stereo partly drawn) | 0.34 | 0.18 | 34.28 | 0.24 | 1.4 | 40.82 | 12.6 | 1.11 | 0.54 | 0.34 | 0.11 | 40.97 | 0.15 | 1.09 | 21.6 | 1.26 | 27.49 | 1.73 | 1.15 | 1.14 | Radioactivity (Mus musculus [21]): 1.78%; Radioactivity (Mus musculus [22]): 5.11%; Radioactivity (Mus musculus [23]): 66.9%; Radioactivity (Mus musculus [24]): 3.62%; Radioactivity (Mus musculus [25]): 93.14%; Radioactivity (Mus musculus [26]): 2.97%; Radioactivity (Mus musculus [27]): 2%; Radioactivity [28]: 39.1%; Radioactivity (Mus musculus [29]): 0.2%; Radioactivity (Mus musculus [30]): 0.72%; Radioactivity (Mus musculus [31]): 0.65%; Radioactivity (Mus musculus [32]): 0.04%
N=C(CCCSC1CC(=O)N(CCCC[C@H](NC(=O)CNC(=O)c2cccc([125I])c2)C(=O)O)C1=O)NC(=O)[C@@H](N)CCCCN (stereo partly drawn) | 0.41 | 0.19 | 5.17 | 0.24 | 0.42 | 4.96 | 5.92 | 1.7 | 0.73 | 0.22 | 0.07 | 4.03 | 0.11 | 0.35 | 4.79 | 0.33 | 18.1 | 4.64 | 1.17 | 0.43 | Radioactivity (Homo sapiens [33]): 97.85%; Radioactivity (Mus musculus [34]): 0.03%; Radioactivity (Homo sapiens [35]): 99.4%; Radioactivity (Homo sapiens [36]): 99.5%; Radioactivity (Mus musculus [21]): 2.76%; Radioactivity (Mus musculus [22]): 2.26%; Radioactivity (Mus musculus [23]): 55.86%; Radioactivity (Mus musculus [24]): 3%; Radioactivity (Mus musculus [25]): 93.67%; Radioactivity (Mus musculus [26]): 4.38%; Radioactivity (Mus musculus [27]): 0.36%; Radioactivity [28]: 78.26%; Radioactivity (Homo sapiens [37]): 99.88%; Radioactivity (Mus musculus [29]): 0.25%; Radioactivity (Mus musculus [30]): 1.04%; Radioactivity (Mus musculus [31]): 0.5%
